# Test results published in ChEMBL document CHEMBL5724801, “EUbOPEN Chemogenomics Library - Multiplex” (2024).
# “And” between values parts separate entries of the source, which are not always exact repeats. Equal entries are not always repeated.
# Legend:
# HEK-293T = experiment: Multiplex assay against HEK293T; type: toxicity, cell-based; conditions: human
# Method in brief: (§1)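 Hoechst33342, BioTracker Green Microtubule Cytoskeleton Dye, MitoTracker Red and Annexin V Alexa Fluor 680 were added to live cells at seeding, and imaging on a CQ1 microscope at 37°C and 5% CO2 followed compound addition. Gating by CellPathfinder machine learning separated cells into Hoechst high-intensity objects or normal cells, then normal cells into healthy, pyknosed or fragmented nuclei, then pyknosed cells into mitotic or apoptotic. Per cents of healthy-nucleus cells are reported for the tubulin, mitochondrial-mass and membrane-permeability phenotypes.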
# Fibroblast = experiment: Multiplex assay against human fibroblast; type: toxicity, cell-based; method in brief: as §1
# [1] = 12 h, 1 µM, compound concentration 1 uM
# [2] = 12 h, 10 µM, compound concentration 10 uM
# [3] = 24 h, 1 µM, compound concentration 1 uM
# [4] = 24 h, 10 µM, compound concentration 10 uM
# [5] = 48 h, 1 µM, compound concentration 1 uM
# [6] = 48 h, 10 µM, compound concentration 10 uM
compound,measurement,setting,value
CCCCCN1C(=O)C2(COc3cc4c(cc32)OCO4)c2ccccc21 (configuration not stated),Population Apoptotic (%),HEK-293T; [1],10.57% and 8.94%
same,Population Fragmented Nuclei (%),HEK-293T; [1],1.96% and 2%
same,Population Hoechst High Intensity Objects (%),HEK-293T; [1],0%
same,Population Membrane Permeable-Phenotype (%),HEK-293T; [1],0%
same,Population Mitotic Cells (%),HEK-293T; [1],89.43% and 91.06%
same,Population Normal (%),HEK-293T; [1],100%
same,Population Pyknosed Nuclei (%),HEK-293T; [1],40.2% and 82%
same,Total Cell Count,HEK-293T; [1],306 and 150
same,Population Apoptotic (%),HEK-293T; [2],8.79% and 6.67%
same,Population Fragmented Nuclei (%),HEK-293T; [2],0.63% and 1.94%
same,Population Hoechst High Intensity Objects (%),HEK-293T; [2],0.31% and 0%
same,Population Membrane Permeable-Phenotype (%),HEK-293T; [2],1.48% and 0%
same,Population Mitochondria Different-Phenotype (%),HEK-293T; [2],29.63% and 35.29%
same,Population Mitotic Cells (%),HEK-293T; [2],91.21% and 93.33%
same,Population Normal (%),HEK-293T; [2],99.69% and 100%
same,Population Pyknosed Nuclei (%),HEK-293T; [2],57.05% and 87.1%
same,Total Cell Count,HEK-293T; [2],320 and 155
same,Population Apoptotic (%),HEK-293T; [3],13.4% and 12.71%
same,Population Fragmented Nuclei (%),HEK-293T; [3],1.54% and 2.04%
same,Population Healthy Nuclei (%),HEK-293T; [3],79.73% and 37.76%
same,Population Hoechst High Intensity Objects (%),HEK-293T; [3],0% and 0.51%
same,Population Membrane Permeable-Phenotype (%),HEK-293T; [3],1.21% and 2.7%
same,Population Mitochondria Different-Phenotype (%),HEK-293T; [3],16.46% and 10.81%
same,Population Mitotic Cells (%),HEK-293T; [3],86.6% and 87.29%
same,Population Normal (%),HEK-293T; [3],100% and 99.49%
same,Population Tubulin-Different-Phenotype (%),HEK-293T; [3],11.86% and 4.05%
same,Total Cell Count,HEK-293T; [3],518 and 197
same,Population Apoptotic (%),HEK-293T; [4],19.31% and 11.94%
same,Population Fragmented Nuclei (%),HEK-293T; [4],1.12% and 2.34%
same,Population Hoechst High Intensity Objects (%),HEK-293T; [4],0.22% and 0%
same,Population Membrane Permeable-Phenotype (%),HEK-293T; [4],1.34% and 0%
same,Population Mitochondria Different-Phenotype (%),HEK-293T; [4],25.5% and 21.21%
same,Population Mitotic Cells (%),HEK-293T; [4],80.69% and 88.06%
same,Population Normal (%),HEK-293T; [4],99.78% and 100%
same,Population Pyknosed Nuclei (%),HEK-293T; [4],32.37% and 78.36%
same,Population Tubulin-Different-Phenotype (%),HEK-293T; [4],30.2% and 15.15%
same,Total Cell Count,HEK-293T; [4],449 and 171
same,Population Apoptotic (%),HEK-293T; [5],9.4% and 23.88%
same,Population Fragmented Nuclei (%),HEK-293T; [5],2.17% and 2.27%
same,Population Healthy Nuclei (%),HEK-293T; [5],88.04% and 75.97%
same,Population Hoechst High Intensity Objects (%),HEK-293T; [5],0% and 0.65%
same,Population Membrane Permeable-Phenotype (%),HEK-293T; [5],4.37% and 2.99%
same,Population Mitochondria Different-Phenotype (%),HEK-293T; [5],13.77% and 12.82%
same,Population Mitotic Cells (%),HEK-293T; [5],90.6% and 76.12%
same,Population Normal (%),HEK-293T; [5],100% and 99.35%
same,Population Pyknosed Nuclei (%),HEK-293T; [5],9.78% and 21.75%
same,Population Fragmented Nuclei (%),HEK-293T; [6],2.44% and 0.93%
same,Population Healthy Nuclei (%),HEK-293T; [6],80.51% and 57.41%
same,Population Hoechst High Intensity Objects (%),HEK-293T; [6],0%
same,Population Membrane Permeable-Phenotype (%),HEK-293T; [6],5.04% and 0%
same,Population Mitochondria Different-Phenotype (%),HEK-293T; [6],42.8% and 31.45%
same,Population Mitotic Cells (%),HEK-293T; [6],93.2% and 75.56%
same,Population Normal (%),HEK-293T; [6],100%
same,Population Pyknosed Nuclei (%),HEK-293T; [6],17.05% and 41.67%
same,Population Apoptotic (%),Fibroblast; [1],17.31% and 20.59%
same,Population Fragmented Nuclei (%),Fibroblast; [1],11.05% and 2.26%
same,Population Healthy Nuclei (%),Fibroblast; [1],61.58% and 82.35%
same,Population Hoechst High Intensity Objects (%),Fibroblast; [1],0%
same,Population Membrane Permeable-Phenotype (%),Fibroblast; [1],2.56% and 3.85%
same,Population Mitochondria Different-Phenotype (%),Fibroblast; [1],11.97% and 6.04%
same,Population Mitotic Cells (%),Fibroblast; [1],82.69% and 79.41%
same,Population Normal (%),Fibroblast; [1],100%
same,Population Pyknosed Nuclei (%),Fibroblast; [1],27.37% and 15.38%
same,Population Tubulin-Different-Phenotype (%),Fibroblast; [1],20.51% and 12.09%
same,Total Cell Count,Fibroblast; [1],190 and 221
same,Population Fragmented Nuclei (%),Fibroblast; [2],8.24% and 5.79%
same,Population Healthy Nuclei (%),Fibroblast; [2],54.95% and 72.97%
same,Population Hoechst High Intensity Objects (%),Fibroblast; [2],0%
same,Population Membrane Permeable-Phenotype (%),Fibroblast; [2],4% and 3.7%
same,Population Mitochondria Different-Phenotype (%),Fibroblast; [2],14% and 13.76%
same,Population Mitotic Cells (%),Fibroblast; [2],97.01% and 85.45%
same,Population Normal (%),Fibroblast; [2],100%
same,Population Pyknosed Nuclei (%),Fibroblast; [2],36.81% and 21.24%
same,Population Tubulin-Different-Phenotype (%),Fibroblast; [2],36% and 35.45%
same,Total Cell Count,Fibroblast; [2],182 and 259
same,Population Apoptotic (%),Fibroblast; [3],18.18% and 13.04%
same,Population Fragmented Nuclei (%),Fibroblast; [3],9.76% and 2.67%
same,Population Healthy Nuclei (%),Fibroblast; [3],74.15% and 87.11%
same,Population Hoechst High Intensity Objects (%),Fibroblast; [3],0%
same,Population Membrane Permeable-Phenotype (%),Fibroblast; [3],4.61% and 1.53%
same,Population Mitochondria Different-Phenotype (%),Fibroblast; [3],7.89% and 4.59%
same,Population Mitotic Cells (%),Fibroblast; [3],81.82% and 86.96%
same,Population Normal (%),Fibroblast; [3],100%
same,Population Pyknosed Nuclei (%),Fibroblast; [3],16.1% and 10.22%
same,Population Tubulin-Different-Phenotype (%),Fibroblast; [3],16.45% and 15.82%
same,Total Cell Count,Fibroblast; [3],205 and 225
same,Population Apoptotic (%),Fibroblast; [4],4.65% and 8.82%
